PMC7781011 (Journal of Inflammation Research, 2020)
Where two headings read alike, the source gives them in different places.

How the values were obtained:
mouse COX-1 = target: T1, mouse COX-1 (Mus musculus, UniProt P22437); assay: Cell-free fluorometric COX-1 assay; assay type: biochemical
T1 sequence (P22437 27-602): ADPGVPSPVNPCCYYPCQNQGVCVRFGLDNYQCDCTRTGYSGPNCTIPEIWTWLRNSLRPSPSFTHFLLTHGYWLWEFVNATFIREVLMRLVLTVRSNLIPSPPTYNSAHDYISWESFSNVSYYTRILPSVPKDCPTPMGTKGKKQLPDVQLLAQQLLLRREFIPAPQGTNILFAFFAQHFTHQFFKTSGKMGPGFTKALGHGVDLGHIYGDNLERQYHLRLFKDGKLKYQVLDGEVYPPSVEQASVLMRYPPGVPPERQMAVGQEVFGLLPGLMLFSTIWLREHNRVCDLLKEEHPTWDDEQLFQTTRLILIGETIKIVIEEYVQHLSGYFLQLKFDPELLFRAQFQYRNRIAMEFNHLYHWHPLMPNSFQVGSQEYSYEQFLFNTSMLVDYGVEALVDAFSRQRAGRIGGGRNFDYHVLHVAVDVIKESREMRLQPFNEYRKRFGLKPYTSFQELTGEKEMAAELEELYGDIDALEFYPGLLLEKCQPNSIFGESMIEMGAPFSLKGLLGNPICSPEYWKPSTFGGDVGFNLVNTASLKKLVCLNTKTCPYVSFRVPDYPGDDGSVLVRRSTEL

[1] = tested on: PGE2 production in LPS-stimulated macrophages of humans, mice, and rats; assay: PGE2 production in LPS-stimulated macrophages, range over species; assay type: cell-based; conditions: Macrophage, read-out: IC50 range PGE2 production
Outline: (§1)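 Human macrophages derived from THP-1 monocytes with PMA. Rat/mouse peritoneal macrophages collected by lavage with ice-cold DMEM, selected by glass adherence (1 h, 37°C), Trypan-blue checked. Cells in DMEM+10% FBS at 10,000 (96-well) or 40,000 (24-well) per well, given non-toxic compound doses, then LPS 10 µg/mL for 24 h. PGE2, PGI2 and LTB4 measured in supernatant. IC50 by four-parameter nonlinear regression.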

[2] = tested on: PGI2 production in LPS-stimulated macrophages of humans, mice, and rats; assay: PGI2 production in LPS-stimulated macrophages, range over species; assay type: cell-based; conditions: Macrophage
Outline: as §1

human COX-1 = human COX-1 (Homo sapiens, UniProt P23219); assay: Cell-free fluorometric COX-1 assay; assay type: biochemical
Chain of human COX-1 (P23219 24-599): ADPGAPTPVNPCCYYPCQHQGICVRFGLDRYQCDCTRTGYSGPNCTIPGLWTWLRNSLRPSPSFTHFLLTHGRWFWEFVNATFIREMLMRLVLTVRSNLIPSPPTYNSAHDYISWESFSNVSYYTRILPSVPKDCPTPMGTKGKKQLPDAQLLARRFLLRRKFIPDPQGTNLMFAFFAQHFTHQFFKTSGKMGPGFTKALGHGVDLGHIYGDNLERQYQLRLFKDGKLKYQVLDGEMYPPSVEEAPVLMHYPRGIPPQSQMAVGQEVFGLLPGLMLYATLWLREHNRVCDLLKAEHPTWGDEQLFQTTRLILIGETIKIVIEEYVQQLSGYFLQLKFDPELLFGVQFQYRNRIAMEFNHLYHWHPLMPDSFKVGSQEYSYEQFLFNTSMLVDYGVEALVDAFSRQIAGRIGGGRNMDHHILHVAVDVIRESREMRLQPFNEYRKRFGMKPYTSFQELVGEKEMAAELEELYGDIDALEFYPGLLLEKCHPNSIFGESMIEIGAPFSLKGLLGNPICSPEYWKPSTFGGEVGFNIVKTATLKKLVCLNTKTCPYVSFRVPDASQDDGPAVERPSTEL

mouse 5-LOX = target: T2, mouse 5-LOX (Mus musculus, UniProt P48999); assay: Cell-free fluorometric 5-LOX assay; assay type: biochemical
T2 sequence (P48999 1-674): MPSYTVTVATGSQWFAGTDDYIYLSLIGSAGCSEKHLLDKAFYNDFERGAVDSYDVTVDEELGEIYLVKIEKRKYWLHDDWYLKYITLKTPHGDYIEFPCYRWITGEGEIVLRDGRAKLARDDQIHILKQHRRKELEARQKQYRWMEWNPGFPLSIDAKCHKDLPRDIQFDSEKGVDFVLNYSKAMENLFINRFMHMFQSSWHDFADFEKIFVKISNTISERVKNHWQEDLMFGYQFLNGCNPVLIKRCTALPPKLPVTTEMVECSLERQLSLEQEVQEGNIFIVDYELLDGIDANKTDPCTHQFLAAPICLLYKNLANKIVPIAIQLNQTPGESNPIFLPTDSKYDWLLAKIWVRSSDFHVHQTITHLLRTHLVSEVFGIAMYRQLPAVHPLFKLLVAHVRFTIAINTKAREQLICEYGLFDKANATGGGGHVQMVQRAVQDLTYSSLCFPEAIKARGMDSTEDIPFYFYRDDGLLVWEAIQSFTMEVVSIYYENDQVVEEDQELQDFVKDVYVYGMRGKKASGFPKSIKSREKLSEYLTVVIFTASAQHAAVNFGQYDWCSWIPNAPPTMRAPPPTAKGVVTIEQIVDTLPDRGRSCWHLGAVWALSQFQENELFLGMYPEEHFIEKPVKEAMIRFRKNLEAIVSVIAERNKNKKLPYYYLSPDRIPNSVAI

rat 5-LOX = target: T3, rat 5-LOX (Rattus norvegicus, UniProt P12527); assay: Cell-free fluorometric 5-LOX assay; assay type: biochemical
T3 sequence (P12527 1-673): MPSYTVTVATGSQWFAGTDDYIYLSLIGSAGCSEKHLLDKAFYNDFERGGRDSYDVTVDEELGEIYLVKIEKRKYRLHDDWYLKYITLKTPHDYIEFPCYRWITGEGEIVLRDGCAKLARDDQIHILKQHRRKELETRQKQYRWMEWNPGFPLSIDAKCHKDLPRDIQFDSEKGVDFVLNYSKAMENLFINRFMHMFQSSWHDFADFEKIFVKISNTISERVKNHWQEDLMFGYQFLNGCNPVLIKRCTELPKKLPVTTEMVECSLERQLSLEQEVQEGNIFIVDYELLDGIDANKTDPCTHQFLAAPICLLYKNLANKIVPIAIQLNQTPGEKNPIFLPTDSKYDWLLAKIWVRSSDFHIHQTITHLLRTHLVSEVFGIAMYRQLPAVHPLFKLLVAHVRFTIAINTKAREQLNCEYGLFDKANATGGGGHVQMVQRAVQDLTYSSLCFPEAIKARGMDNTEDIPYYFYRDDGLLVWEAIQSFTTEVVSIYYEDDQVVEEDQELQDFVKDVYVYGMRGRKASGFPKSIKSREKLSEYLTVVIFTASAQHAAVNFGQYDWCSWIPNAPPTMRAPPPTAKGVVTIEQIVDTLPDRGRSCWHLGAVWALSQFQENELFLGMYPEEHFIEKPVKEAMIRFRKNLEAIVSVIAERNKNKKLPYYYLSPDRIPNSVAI

Row | Compound | inhibition of COX-1 activity (mouse COX-1; cell-free, mouse, up to the tested range of 1 mM) | IC50 [1] [µM] | IC50 ([2]; read-out: IC50 PGI2 production) [µM] | inhibition of COX-1 activity (human COX-1; cell-free, human, up to the tested range of 1 mM) | IC50 (mouse 5-LOX) [µM] | IC50 (rat 5-LOX) [µM] | IC50 (mouse COX-1) [µM] | IC50 ([2]; read-out: IC50 range PGI2 production) [µM] | IC50 (human COX-1) [µM]
1 | CC1(C)Cc2c(-c3ccccc3)c(-c3ccc(Cl)cc3)c(CC(=O)NCC(=O)O)n2C1 [LFA-9, 2-[[2-[2-(4-chlorophenyl)-6,6-dimethyl-1-phenyl-5,7-dihydropyrrolizin-3-yl]acetyl]amino]acetic acid] | did not show inhibition | 0.47 to 0.78 | > 100 | did not show inhibition | 2.64 | 0.89 | – | – | –
2 | CC1(C)Cc2c(-c3ccccc3)c(-c3ccc(Cl)cc3)c(CC(=O)O)n2C1 [Licofelone, reference compound] | – | 0.56 to 1.31 | – | – | 2.34 | 0.64 | 1.74 | 0.85 to 0.91 | 1.65
